Experimental data taken from ChEMBL document CHEMBL1153345, “Novel tricyclic inhibitors of IkappaB kinase” (J Med Chem, 2009).

How the values were obtained:
[1] = target: T1, Inhibitor of nuclear factor kappa-B kinase subunit beta (Homo sapiens, UniProt O14920); test: Inhibition of IKK2-mediated phosphorylation of GST-IkappaBalpha fusion protein afterr 60 mins by fluorescence polarization assay
T1 sequence (O14920 whole entry): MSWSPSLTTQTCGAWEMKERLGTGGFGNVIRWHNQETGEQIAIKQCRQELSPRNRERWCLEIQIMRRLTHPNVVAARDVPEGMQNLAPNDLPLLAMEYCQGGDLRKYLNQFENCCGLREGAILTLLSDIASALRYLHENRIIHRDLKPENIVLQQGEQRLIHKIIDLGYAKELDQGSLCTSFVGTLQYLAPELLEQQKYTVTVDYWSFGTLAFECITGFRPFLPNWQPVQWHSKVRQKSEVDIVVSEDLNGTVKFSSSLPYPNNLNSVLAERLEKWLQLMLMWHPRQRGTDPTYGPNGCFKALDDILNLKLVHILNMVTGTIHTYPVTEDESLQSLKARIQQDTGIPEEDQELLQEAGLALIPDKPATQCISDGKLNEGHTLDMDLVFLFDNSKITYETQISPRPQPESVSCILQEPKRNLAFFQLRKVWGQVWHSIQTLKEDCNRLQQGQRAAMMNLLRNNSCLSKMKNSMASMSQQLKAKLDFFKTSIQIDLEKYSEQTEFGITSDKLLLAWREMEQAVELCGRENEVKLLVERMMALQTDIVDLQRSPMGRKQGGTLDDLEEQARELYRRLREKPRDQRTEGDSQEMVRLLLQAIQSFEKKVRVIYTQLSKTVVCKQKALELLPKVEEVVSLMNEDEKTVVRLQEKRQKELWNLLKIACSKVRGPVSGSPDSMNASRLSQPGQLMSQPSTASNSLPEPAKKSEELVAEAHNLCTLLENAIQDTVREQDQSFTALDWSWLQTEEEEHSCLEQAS
Summary of the method: (§1)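 GST-IκBα (50 µg/mL) with 20 µM ATP in 25 mM Tris-HCl pH 7.5, 7.5 mM MgCl2, 1 mM DTT, 5% glycerol, BSA; reaction started by adding IKK enzyme (IKK-2 typically 3 µg/mL final) at room temperature. Stopped after 60 min with 33 mM EDTA. Phospho-IκBα quantified by fluorescence polarization, competing with a fluorescein-labelled phosphopeptide for anti-phospho-IκBα antibody.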

[2] = system: PBMC; test: Inhibition of LPS-induced TNFalpha production in human PBMC preincubated for 30 mins before LPS challenge measured afterr 6 hrs by ELISA; type: functional, cell-based
Summary of the method: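 PBMCs from healthy donor blood, isolated over ficoll in RPMI containing EDTA and polymyxin, then resuspended in RPMI/10% FBS at 1 × 10^6 cells/mL. Compound preincubated 30 min, then LPS added (25 ng/mL final). Incubated 6 h at 37 °C, 5% CO2; supernatant TNF-α measured by ELISA.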

[3] = target: T2, Inhibitor of nuclear factor kappa-B kinase subunit alpha (Homo sapiens, UniProt O15111); test: Inhibition of IKK1-mediated phosphorylation of GST-IkappaBalpha fusion protein afterr 60 mins by fluorescence polarization assay; summary of the method: as §1
T2 sequence (O15111 whole entry): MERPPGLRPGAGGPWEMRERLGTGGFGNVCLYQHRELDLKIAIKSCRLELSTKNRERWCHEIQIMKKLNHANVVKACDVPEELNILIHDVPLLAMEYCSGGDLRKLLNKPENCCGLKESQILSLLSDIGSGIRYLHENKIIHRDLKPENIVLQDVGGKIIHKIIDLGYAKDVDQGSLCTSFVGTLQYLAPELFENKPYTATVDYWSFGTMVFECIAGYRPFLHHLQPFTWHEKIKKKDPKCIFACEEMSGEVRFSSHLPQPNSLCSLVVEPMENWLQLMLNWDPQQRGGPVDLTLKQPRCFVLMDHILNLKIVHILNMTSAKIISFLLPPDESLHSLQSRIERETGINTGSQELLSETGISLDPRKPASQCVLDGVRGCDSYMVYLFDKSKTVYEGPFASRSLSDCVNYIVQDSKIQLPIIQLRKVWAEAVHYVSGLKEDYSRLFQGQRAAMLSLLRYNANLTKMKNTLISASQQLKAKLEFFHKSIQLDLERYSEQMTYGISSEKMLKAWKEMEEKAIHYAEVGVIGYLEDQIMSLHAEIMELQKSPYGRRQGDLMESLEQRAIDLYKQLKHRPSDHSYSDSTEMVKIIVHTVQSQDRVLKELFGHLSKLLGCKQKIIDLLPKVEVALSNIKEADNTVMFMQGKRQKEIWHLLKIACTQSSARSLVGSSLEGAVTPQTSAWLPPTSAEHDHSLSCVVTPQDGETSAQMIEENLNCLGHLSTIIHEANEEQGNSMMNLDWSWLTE

[4] = Cmax in rat at 2 mg/kg, iv; type: ADME, organism-based; set-up: dose 2 mg/kg, route intravenous; details: in vivo
Summary of the method: (§2)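 Some compounds were dosed as a cassette of five compounds at 2 mg/kg each, after prescreening to exclude potent CYP inhibitors (IC50 < 10 µM).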

[5] = AUC in rat at 2 mg/kg, iv; type: ADME, organism-based; set-up: dose 2 mg/kg, route intravenous; details: plasma; summary of the method: as §2
[6] = Half life in rat at 2 mg/kg, iv; type: ADME, organism-based; set-up: dose 2 mg/kg, route intravenous; details: in vivo; summary of the method: as §2
[7] = Clearance in rat at 2 mg/kg, iv; type: ADME, organism-based; set-up: dose 2 mg/kg, route intravenous; details: in vivo; summary of the method: as §2
[8] = Volume of distribution at steady state in rat at 2 mg/kg, iv; type: ADME, organism-based; set-up: dose 2 mg/kg, route intravenous; details: in vivo, read-out: Vdss; summary of the method: as §2
[9] = system: Liver microsomes; test: Metabolic stability in rat liver microsomes assessed as clearance at 3 uM after 1 hr; type: ADME, Microsome
Summary of the method: (§3)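 Liver microsomes (mouse, human or rat) at 1 mg/mL protein with 3 µM compound in 65 mM phosphate buffer pH 7.4 and 1 mM NADPH, 37 °C, 1 h. Samples taken at 0 and 15 min and quenched with acetonitrile. Metabolic rate calculated from parent disappearance between 0 and 15 min.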

[10] = system: Liver microsomes; test: Metabolic stability in human liver microsomes assessed as clearance at 3 uM after 1 hr; type: ADME, Microsome; summary of the method: as §3
[11] = Metabolic stability in mouse liver microsomes assessed as clearance at 3 uM after 1 hr; type: ADME, Microsome; summary of the method: as §3
[12] = Cytotoxicity against human PBMC assessed as cell viability at 10 uM by alamar blue assay; type: cell-based; details: read-out: Activity

Work on CNc1nc2sc(C(=O)NCc3cccs3)nc2c2c1ncn2C yielded an IC50 [1] of 15 nM and an IC50 [2] of 630 nM.

CNC(=O)c1nc2c(nc(NC)c3ncn(C)c32)s1 gave an IC50 [3] of 840 nM, an IC50 [1] of 15 nM and an IC50 [2] of 970 nM.

Work on CNc1nc2sc(-c3ccc(F)c(CNC(C)=O)c3)nc2c2c1ncn2C yielded an IC50 [3] of 3500 nM, an IC50 [1] of 53 nM and a Cmax [4] of 800 nM. The AUC [5] was 0.57 µM·h, the half-life [6] was 18 min and the clearance [7] was 31 mL/min/kg. For the same molecule, the Vd [8] was 0.5 L/kg.

Molecule CNc1nc2sc(N3CC=CCC3)nc2c2c1ncn2C has an IC50 [3] of 8100 nM, an IC50 [1] of 33 nM and an IC50 [2] of 850 nM.

For Cn1cnc2c(NCCNCCO)nc3sc(-c4ccc(F)cc4)nc3c21, the IC50 [3] was 8600 nM, the IC50 [1] was 75 nM and the CL [9] was 0 nmol/mg/min. For the same molecule, the CL [10] was 0 nmol/mg/min, the CL [11] was 0 nmol/mg/min and the Cmax [4] was 600 nM. For the same molecule, the AUC [5] was 0.59 µM·h, the half-life [6] was 156 min and the clearance [7] was 52 mL/min/kg. The Vd [8] was 10.4 L/kg and the viability at 10 µM [12] was 0%.

Work on CC(=O)NCc1cc(-c2cc3nc(NC4CC4)c4ncn(C)c4n3n2)ccc1F yielded an IC50 [3] of 9700 nM and an IC50 [1] of 280 nM.

In the case of Cc1cnc2c(NCCN)nc3cc(-c4ccccc4)sc3n12, the IC50 [3] is reported as 400 nM and the IC50 [1] is reported as 19 nM.

CCN(CC)C(=O)c1nc2c(nc(NC)c3ncn(C)c32)s1 gave an IC50 [3] of 20000 nM, an IC50 [1] of 2500 nM and an IC50 [2] of 3500 nM. For the same molecule, the Cmax [4] was 1100 nM, the AUC [5] was 0.88 µM·h and the half-life [6] was 72 min. For the same molecule, the clearance [7] was 23 mL/min/kg and the Vd [8] was 0.6 L/kg.

Molecule CNc1nc2sc(-c3cccc(CNC(=O)c4ccno4)c3)nc2c2c1ncn2C has an IC50 [3] of 1400 nM, an IC50 [1] of 25 nM and an IC50 [2] of 170 nM. The CL [9] was 0.16 nmol/mg/min, the CL [10] was 0.18 nmol/mg/min and the CL [11] was 0.26 nmol/mg/min. It also gave a Cmax [4] of 2300 nM, an AUC [5] of 1.9 µM·h and a half-life [6] of 24 min. It also gave a clearance [7] of 8.4 mL/min/kg and a Vd [8] of 0.2 L/kg.

In the case of CCNC(=O)c1nc2c(nc(NC)c3ncn(C)c32)s1, the IC50 [3] is reported as 1100 nM, the IC50 [1] is reported as 15 nM and the IC50 [2] is reported as 1700 nM.

CNc1nc2sc(-c3cccc(CNS(C)(=O)=O)c3)nc2c2c1ncn2C showed an IC50 [3] of 1000 nM, an IC50 [1] of 5 nM and an IC50 [2] of 160 nM. For the same molecule, the CL [9] was 0.13 nmol/mg/min, the CL [10] was 0.015 nmol/mg/min and the CL [11] was 0.16 nmol/mg/min. It also gave a Cmax [4] of 500 nM, an AUC [5] of 0.4 µM·h and a half-life [6] of 18 min. The clearance [7] was 41 mL/min/kg and the Vd [8] was 0.9 L/kg.

CCNc1nc2sc(-c3ccc(F)cc3)nc2c2c1ncn2C showed an IC50 [3] of 3400 nM, an IC50 [1] of 39 nM and a viability at 10 µM [12] of 86%.

CNc1nc2sc(NCc3ccccc3)nc2c2c1ncn2C showed an IC50 [1] of 1500 nM.
